# From paper PMC4005002 (Anti-cancer drugs, 2013)
# “And” between values parts separate entries of the source, which are not always exact repeats. Identical values can stand only once. Like-named read-outs stand apart in the source and are kept apart here.
# Key:
# [1] = tested on: pediatric patients with recurrent/refractory solid tumors; details: cited from earlier work
# [2] = Tem pharmacokinetics in whole blood; assay type: in vivo, human; details: for AUC(0-t): 0 to 24 hours post dose
# [3] = cited from earlier work; for median Cmax: children
# [4] = tested on: children and adolescents with refractory solid tumors; experiment: Phase I dose escalation of Tem in combination with VPA: toxicity; assay type: in vivo
# histone acetylation = details: cited from earlier work
# acetylated H4 = details: phase I study of VPA alone, half of the subjects; cited from earlier work
# [5] = VPA serum/plasma levels during treatment; assay type: in vivo, human
# HDAC activity in PBMC = experiment: Histone H4 acetylation in peripheral blood mononuclear cells; assay type: in vivo, human; details: data from subject 6, VPA with Tem
# Outline: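 PBMC isolated on Ficoll and stored at −80 C. Extracts normalized to cell number were run on SDS-PAGE and blotted with rabbit anti-tetra-acetyl H4 (1:2000) and anti-pan-H4 (1:1000). Scanned blots were quantified.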
compound,measurement,setting,value
"CO[C@H]1C[C@@H]2CC[C@@H](C)[C@@](O)(O2)C(=O)C(=O)N2CCCC[C@H]2C(=O)O[C@H]([C@H](C)C[C@@H]2CC[C@@H](OC(=O)C(C)(CO)CO)[C@H](OC)C2)CC(=O)[C@H](C)/C=C(\C)[C@@H](O)[C@@H](OC)C(=O)[C@H](C)C[C@H](C)/C=C/C=C/C=C/1C [Tem, Temsirolimus]",MTD of Tem as single agent,[1]; pediatric study,more than 150 mg/m^2 IV/week
same,MTD of Tem alone,[1]; phase I pediatric study,150 mg/m^2
same,"Peak Tem levels, range over patients","[2]; Tem 60 mg/m^2 dose level with VPA, both cycles","757–1,220 ng/mL"
same,Tmax,"[2]; cycle 5, Tem 35 mg/m^2 IV weekly with VPA, median, N = 2",30 min
same,Tmax,"[2]; human, whole blood, iv, 35 mg/m^2",39.6 min
same,AUC(0-t),"[2]; human, whole blood, iv, 35 mg/m^2, AUClast, cycle 1, Tem 35 mg/m^2 IV weekly with VPA, median, N = 3",7550 ng·h/mL
same,AUC(0-t),"[2]; human, whole blood, iv, 60 mg/m^2, AUClast, cycle 1, Tem 60 mg/m^2 IV weekly with VPA, median, N = 2",8330 ng·h/mL
same,half-life,"[2]; human, whole blood, iv, T1/2, cycle 5, Tem 60 mg/m^2 IV weekly with VPA, N = 1",504 min
same,median Cmax,[3]; Tem 25 mg/m^2 without VPA,448 ng/mL
same,median Cmax,[3]; Tem 75 mg/m^2 without VPA,442 ng/mL
same,"Peak Tem levels, range",[3]; children who had received 75 mg/m^2 Tem without VPA,369 to 630 ng/mL
same,tolerable dose of Tem with VPA,[4]; IV weekly with VPA PO TID,35 mg/m^2/week
same,MTD of Tem in combination with VPA,"[4]; IV weekly, VPA doses dropped using fatigue as endpoint",35 mg/m2/wk
same,dose of Tem well tolerated / likely MTD when combined with VPA,"[4]; IV weekly, only 3 patients treated at this dose",35 mg/m^2
same,mucositis at the lower dose,"[4]; human, in vivo","mucositis limited to grade 1 or 2, with the exception of one subject with grade 3"
"CCCC(CCC)C(=O)O [VPA, Valproic Acid]",VPA levels needed before acetylation is significantly affected,histone acetylation,greater than 100 mcg/mL
same,VPA levels associated with increased acetylated H4,acetylated H4,55 to 100 µg/mL
same,concentration at 24 h,"[5]; human, plasma, oral",52000 ng/mL
same,VPA level at grade 2 thrombocytopenia,"[5]; one patient, resolved after holding VPA for 3 days",56 µg/mL
same,VPA range,"[5]; patient 1, Tem 60 mg/m^2",26–72 (NA) mcg/mL
same,VPA level at time of grade 3 toxicity,"[5]; patient 2, Tem 60 mg/m^2",85 µg/mL and 112 µg/mL
same,VPA range,"[5]; patient 2, Tem 60 mg/m^2",78 to 112 µg/mL
same,VPA level at time of grade 3 toxicity,"[5]; patient 3, Tem 60 mg/m^2",91 µg/mL
same,VPA range,"[5]; patient 3, Tem 60 mg/m^2",<10 to 91 µg/mL
same,VPA level at time of grade 3 toxicity,"[5]; patient 4, Tem 35 mg/m^2",108 µg/mL
same,VPA range,"[5]; patient 4, Tem 35 mg/m^2",68 to 108 µg/mL
same,VPA level at time of grade 3 toxicity,"[5]; patient 5, Tem 35 mg/m^2",87 µg/mL
same,VPA range,"[5]; patient 5, Tem 35 mg/m^2",13 to 87 µg/mL
same,VPA level at time of grade 3 toxicity,"[5]; patient 6, Tem 35 mg/m^2",78 µg/mL
same,VPA range,"[5]; patient 6, Tem 35 mg/m^2",22 to 78 µg/mL
same,VPA level at the time of maximum symptoms (grade 3 bilateral plantar pain),"[5]; subject #5, beginning of 4th month of treatment",87 µg/mL
same,VPA plasma levels required to inhibit HDAC activity in PBMC,HDAC activity in PBMC,> 70 µg/dL
same,VPA levels with which toxicity seemed to correlate,[4]; Tem plus VPA,> 75 µg/mL
same,fatigue attributed to VPA,[4]; in vivo,dose-limiting fatigue
